Laboratory results as given in ChEMBL document CHEMBL4304827, “Design, synthesis and evaluation of structurally diverse chrysin-chromene-spirooxindole hybrids as anticancer agents” (Bioorg Med Chem, 2019).
pIC50: −log10 of the molar value.

How the values were obtained:
A549 [1] = test: Induction of apoptosis in human A549 cells incubated for 24 hrs by annexin V FITC and PI staining based flow cytometry; type: functional, cell-based
NCI-H1299 = test: Antiproliferative activity against human H1299 cells assessed as reduction in cell proliferation incubated for 48 hrs by MTT assay; type: functional, cell-based; conditions: NCI-H1299, 48 h
Summary of the method: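 Log-phase cells were plated at 5 × 10^3/well in RPMI-1640 with 10% FBS and cultured 24 h. Compounds were added at graded concentrations (DMSO <0.1%) for 48 h. MTT (5 mg/mL) was added for about 4 h, formazan was dissolved in DMSO and A490 was read. IC50 was calculated from ≥3 independent experiments and reported as mean ± SD. Chrysin served as positive control.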

A549 [2] = test: Inhibition of colony formation in human A549 cells culture in 0.3% RPMI-1640 medium agar assessed as decrease in size and number of colonies formed incubated for 20 days by NBT staining based assay; type: functional, cell-based
Summary of the method: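 A549 cells at 1 × 10^5 cells/mL were treated with various concentrations in 0.3% medium-agar layered over 0.6% medium-agar. Cultures were kept at 37 °C and 5% CO2. Methods give 14 days; the figure legend gives 20 days. Colonies were stained with 1.5 mg/mL NBT and counted as a percentage of control. Mean ± SD, ≥3 experiments.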

A549 [3] = test: Induction of apoptosis in human A549 cells assessed as morphological changes by measuring rounded cells with weak adhesion incubated for 24 hrs; type: functional, cell-based
Summary of the method: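 A549 cells were plated at 3 × 10^5/well and cultured 12 h, then exposed to various concentrations for 24 h. Morphology was observed by microscopy. AO-EB stain (1 mg/mL each, in PBS) was applied for 10 min at room temperature in the dark. Harvested cells were stained with PI for 15 min at room temperature in the dark, then washed. Both stains were examined by fluorescence microscopy.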

A549 [4] = test: Induction of apoptosis in human A549 cells assessed as increase in caspase 3 activity incubated for 24 hrs by colorimetry; type: functional, cell-based
Summary of the method: (§1)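 A549 cells were plated at 3 × 10^5/well and cultured 12 h, then treated with various concentrations for 24 h. Cells were lysed on ice for 60 min. Lysate containing 200 μg protein was incubated with caspase-3, -8 or -9 colorimetric substrate at 37 °C for 4 h in the dark, and A405 was read. Activation = (treated − blank)/(control − blank). Mean ± SD, ≥3 experiments.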

A549 [5] = test: Induction of apoptosis in human A549 cells assessed as increase in DNA ladder formation incubated for 24 hrs by agarose gel electrophoresis method; type: functional, cell-based
Summary of the method: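 A549 cells were treated with various concentrations for 24 h. Genomic DNA was isolated by lysis, RNase A and proteinase K digestion, then ethanol precipitation. DNA was run on a 2% agarose gel to visualize ladder formation.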

A549 [6] = test: Induction of apoptosis in human A549 cells assessed as viable cells at 25 uM incubated for 24 hrs by annexin V FITC and PI staining based flow cytometry (reference value: 95.7%); type: functional; conditions: A549, 24 h, read-out: Activity
A549 [7] = test: Induction of apoptosis in human A549 cells assessed as early apoptotic cells at 25 uM incubated for 24 hrs by annexin V FITC and PI staining based flow cytometry (reference value: 0.53%); type: functional
A549 [8] = test: Induction of apoptosis in human A549 cells assessed as early apoptotic cells at 50 uM incubated for 24 hrs by annexin V FITC and PI staining based flow cytometry (reference value: 0.53%); type: functional
A549 [9] = test: Induction of apoptosis in human A549 cells assessed as late apoptotic cells at 5 uM incubated for 24 hrs by annexin V FITC and PI staining based flow cytometry (reference value: 1.32%); type: functional
A549 [10] = test: Induction of apoptosis in human A549 cells assessed as late apoptotic cells at 50 uM incubated for 24 hrs by annexin V FITC and PI staining based flow cytometry (reference value: 1.32%); type: functional
A549 [11] = test: Induction of apoptosis in human A549 cells assessed as necrotic cells at 50 uM incubated for 24 hrs by annexin V FITC and PI staining based flow cytometry (reference value: 2.43%); type: functional
A549 [12] = test: Induction of ROS production in human A549 cells incubated for 24 hrs by DCFH-DA staining based fluorescence microscopy; type: functional, cell-based
Summary of the method: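 A549 cells were plated at 3 × 10^5/well and cultured 12 h, then treated with various concentrations for 24 h. They were washed in serum-free medium and loaded with DCFH-DA (10 μM) for 20 min at 37 °C in the dark. DCF fluorescence was imaged by fluorescence microscopy.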

A549 [13] = test: Induction of apoptosis in human A549 cells assessed as increase in caspase 3 activity at 100 uM incubated for 24 hrs by colorimetry relative to control; type: functional; summary of the method: as §1
A549 [14] = test: Induction of apoptosis in human A549 cells assessed as increase in caspase 9 activity incubated for 24 hrs by colorimetry; type: functional, cell-based; summary of the method: as §1
A549 [15] = test: Induction of apoptosis in human A549 cells assessed as downregulation of 5-Lox protein expression incubated for 24 hrs by Western blot analysis; type: functional, cell-based
Summary of the method: (§2)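 A549 cells were treated with various concentrations for 24 h and lysed in RIPA buffer with 1 mM PMSF. Protein (20 μg) was resolved on 8-12% SDS-PAGE and transferred to PVDF. Membranes were blocked in 5% milk and probed with primary antibodies overnight at 4 °C, then with anti-rabbit secondary. Bands were quantified by densitometry. Mean ± SD, ≥3 experiments.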

A549 [16] = test: Induction of apoptosis in human A549 cells assessed as upregulation of p21 protein expression incubated for 24 hrs by Western blot analysis; type: functional, cell-based; summary of the method: as §2
A549 [17] = test: Antimigratory activity in human A549 cells assessed as reduction in cell invasion incubated for 36 hrs by matrigel transwell migration assay; type: functional, cell-based
Summary of the method: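 Cells were suspended at 1 × 10^4/mL in RPMI-1640 with 1% FBS and seeded in the upper chamber. For the invasion assay the upper chamber was coated with Matrigel. The lower chamber held medium with 10% FBS. Compound was given at various concentrations for 36 h. Membranes were methanol-fixed and stained with 0.1% crystal violet. Cells on the lower side were counted relative to control (100%). Mean ± SD, ≥3 experiments.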

A549 [18] = test: Induction of apoptosis in human A549 cells assessed as downregulation of Bcl2 protein expression at 10 uM by Western blot analysis; type: functional, cell-based; conditions: TDE = time-dependent effect
Summary of the method: as §2, with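 “exposed to 10 μM” for “treated with various concentrations”, “different times” for “24 h”, “separated” for “resolved”, “incubated” for “probed”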

A549 [19] = test: Induction of apoptosis in human A549 cells assessed as downregulation of Akt protein expression at 10 uM by Western blot analysis; type: functional, cell-based; conditions: TDE = time-dependent effect
Summary of the method: as §2, with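 “exposed to 10 μM” for “treated with various concentrations”, “different times” for “24 h”, “separated” for “resolved”, “incubated” for “probed”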

A549 [20] = test: Induction of apoptosis in human A549 cells assessed as upregulation of p53 protein expression at 10 uM by Western blot analysis; type: functional, cell-based; conditions: TDE = time-dependent effect
Summary of the method: as §2, with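 “exposed to 10 μM” for “treated with various concentrations”, “different times” for “24 h”, “separated” for “resolved”, “incubated” for “probed”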

A549 [21] = test: Induction of apoptosis in human A549 cells assessed as increase in caspase 8 activity incubated for 24 hrs by colorimetry; type: functional, cell-based; summary of the method: as §1

With `CN1C(=O)C2(C(C#N)=C(N)Oc3cc4oc(-c5ccccc5)cc(=O)c4c(O)c32)c2cc(Br)ccc21` (configuration not stated) the Activity (A549 [1]) was “Dose-dependent effect”, the pIC50 (NCI-H1299) was 5.12 and the inhibition (A549 [2]) was “Dose-dependent effect”. For the same compound, the Activity (A549 [3]) was “Dose-dependent effect”, the Activity (A549 [4]) was “Dose-dependent effect” and the Activity (A549 [5]) was “Dose-dependent effect”. The viability at 25 µM (A549 [6]) was 73.5%, the Activity (A549 [7]) was 9.8% and the Activity (A549 [8]) was 9.33%. For the same compound, the Activity (A549 [9]) was 6.73%, the Activity (A549 [10]) was 24.8% and the Activity (A549 [11]) was 6.11%. The Activity (A549 [12]) was “Dose-dependent effect”, the “fold change (FC)” value (A549 [13]) was 5.24 and the Activity (A549 [14]) was “Dose-dependent effect”. For the same compound, the inhibition (A549 [15]) was “Dose-dependent effect”, the Activity (A549 [16]) was “Dose-dependent effect” and the inhibition (A549 [17]) was “Dose-dependent effect”. The inhibition (A549 [18]) was “Tde”, the inhibition (A549 [19]) was “Tde” and the Activity (A549 [20]) was “Tde”. The Activity (A549 [21]) was “Dose-dependent effect”.
